ChEMBL document CHEMBL1129454, “HIV protease inhibitory bis-benzamide cyclic ureas: a quantitative structure-activity relationship analysis” (J Med Chem, 1996)
Active and inactive are the calls of the source. No cut-off for these calls is given here.

Tests used:
[1] = molecular target: T1, Human immunodeficiency virus type 1 protease (Human immunodeficiency virus 1, UniProt Q72874); assay: Binding affinity was evaluated with recombinant single chain dimeric HIV protease enzyme with a fluorescent substrate; not active
Procedure, shortened: (§1)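 Cleavage products were separated by anion-exchange HPLC and the product quantified by fluorescence. Each compound was assayed at least twice and the mean reported; assay SD <±40%.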

[2] = molecular target: T1, Human immunodeficiency virus type 1 protease; assay: Binding affinity was evaluated on HIV Protease enzyme; not active; procedure, shortened: as §1
T-cell = assay: The concentration of the antiviral compound required to inhibit HIV RNA synthesis by 90%. viral RNA was quantified by sandwich hybridization assay; not active; format: functional, cell-based
Procedure, shortened: (§2)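 Susceptible T-cell lines grown in individual microtiter wells were infected with HIV. Cell-associated viral RNA was measured by RNA hybridization 3 days after infection. […] Assay SD was <±37%. Cytotoxicity was scored separately by tetrazolium dye metabolism, because RNA assay results are valid only at non-cytotoxic doses.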

[3] = system: Human immunodeficiency virus 1; assay: The concentration required to inhibit HIV-1 RNA synthesis by 90%. Viral RNA quantified by a sandwich hybridization assay; format: functional; settings: Human immunodeficiency virus 1; procedure, shortened: as §2
[4] = molecular target: T1, Human immunodeficiency virus type 1 protease; assay: Inhibitory activity against HIV-1 protease; procedure, shortened: as §1
[5] = molecular target: T1, Human immunodeficiency virus type 1 protease; assay: Binding affinity for HIV-1 protease; procedure, shortened: as §1

SMILES	Ki [1]	Ki [2]	IC90 (T-cell)	IC90 [3]	Ki [4]	Ki [5]
CC1(C)O[C@@H]2[C@@H](O1)[C@@H](Cc1ccccc1)N(Cc1cccc(C#N)c1)C(=O)N(Cc1cccc(C#N)c1)[C@@H]2Cc1ccccc1	Not Active	Not Active	inactive	–	–	–
CC1(C)O[C@@H]2[C@@H](O1)[C@@H](Cc1ccccc1)N(Cc1cccc(C(=O)O)c1)C(=O)N(Cc1cccc(C(=O)O)c1)[C@@H]2Cc1ccccc1	Not Active	Not Active	inactive	–	–	–
O=C(NCC(F)(F)F)c1cccc(CN2C(=O)N(Cc3cccc(C(=O)NCC(F)(F)F)c3)[C@H](Cc3ccccc3)[C@H](O)[C@@H](O)[C@H]2Cc2ccccc2)c1	–	–	–	92.5 nM	0.21 nM	0.21 nM
O=C(Nc1ncc(Cl)cc1Cl)c1cccc(CN2C(=O)N(Cc3cccc(C(=O)Nc4ncc(Cl)cc4Cl)c3)[C@H](Cc3ccccc3)[C@H](O)[C@@H](O)[C@H]2Cc2ccccc2)c1	–	–	–	43 nM	0.245 nM	0.24 nM
CC(C)NC(=O)c1cccc(CN2C(=O)N(Cc3cccc(C(=O)NC(C)C)c3)[C@H](Cc3ccccc3)[C@H](O)[C@@H](O)[C@H]2Cc2ccccc2)c1	–	–	–	266 nM	0.579 nM	0.58 nM
CONC(=O)c1cccc(CN2C(=O)N(Cc3cccc(C(=O)NOC)c3)[C@H](Cc3ccccc3)[C@H](O)[C@@H](O)[C@H]2Cc2ccccc2)c1	–	–	–	214 nM	0.045 nM	0.08 nM
O=C(Nc1ccc(Br)cn1)c1cccc(CN2C(=O)N(Cc3cccc(C(=O)Nc4ccc(Br)cn4)c3)[C@H](Cc3ccccc3)[C@H](O)[C@@H](O)[C@H]2Cc2ccccc2)c1	–	–	–	28.2 nM	0.035 nM	0.04 nM
Cc1cccnc1NC(=O)c1cccc(CN2C(=O)N(Cc3cccc(C(=O)Nc4ncccc4C)c3)[C@H](Cc3ccccc3)[C@H](O)[C@@H](O)[C@H]2Cc2ccccc2)c1	–	–	–	50.3 nM	0.26 nM	0.26 nM
Cc1cc(C)nc(NC(=O)c2cccc(CN3C(=O)N(Cc4cccc(C(=O)Nc5cc(C)cc(C)n5)c4)[C@H](Cc4ccccc4)[C@H](O)[C@@H](O)[C@H]3Cc3ccccc3)c2)c1	–	–	–	6.6 nM	0.016 nM	0.02 nM
CCCCNC(=O)c1cccc(CN2C(=O)N(Cc3cccc(C(=O)NCCCC)c3)[C@H](Cc3ccccc3)[C@H](O)[C@@H](O)[C@H]2Cc2ccccc2)c1	–	–	–	255 nM	0.424 nM	0.424 nM
Cc1cccc(NC(=O)c2cccc(CN3C(=O)N(Cc4cccc(C(=O)Nc5cccc(C)n5)c4)[C@H](Cc4ccccc4)[C@H](O)[C@@H](O)[C@H]3Cc3ccccc3)c2)n1	–	–	–	3.2 nM	0.02 nM	0.02 nM
COC(=O)c1cccc(CN2C(=O)N(Cc3cccc(C(=O)OC)c3)[C@H](Cc3ccccc3)[C@@H]3OC(C)(C)O[C@H]3[C@H]2Cc2ccccc2)c1	Not Active	Not Active	inactive	–	–	–
